The results in this text go back to ChEMBL document CHEMBL2417369, “Synthesis and evaluation of heteroaryl substituted diazaspirocycles as scaffolds to probe the ATP-binding site of protein kinases” (Bioorg Med Chem, 2013).

Experiment [1] addresses T1, Aurora kinase A (Homo sapiens, UniProt O14965).
T1 sequence (O14965 whole entry): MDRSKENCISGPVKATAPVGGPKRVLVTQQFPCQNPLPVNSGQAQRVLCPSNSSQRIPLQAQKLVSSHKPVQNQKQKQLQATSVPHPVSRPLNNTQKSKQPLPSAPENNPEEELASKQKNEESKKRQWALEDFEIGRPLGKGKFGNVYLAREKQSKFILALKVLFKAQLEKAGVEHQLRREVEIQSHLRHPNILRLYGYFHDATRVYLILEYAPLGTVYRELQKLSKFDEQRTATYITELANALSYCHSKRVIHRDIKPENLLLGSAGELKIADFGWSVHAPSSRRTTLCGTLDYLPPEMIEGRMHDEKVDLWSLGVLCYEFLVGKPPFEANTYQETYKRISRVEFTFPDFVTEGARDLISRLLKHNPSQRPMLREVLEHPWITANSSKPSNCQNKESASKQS
The experiment in a line: Inhibition of AURA (unknown origin) by microfluidic mobility shift assay.

Experiment [2] has as its target Receptor-type tyrosine-protein kinase FLT3 (Homo sapiens) (UniProt P36888). The experiment in a line: Inhibition of FLT3 (unknown origin) at 30 uM by microfluidic mobility shift assay relative to control. The essentials: (§1)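 Single-point screen at 30 µM test compound across a 24-kinase panel in a microfluidic assay format. ATP was set near each enzyme's Km,[ATP]. […] The pan-AGC inhibitor H-89 served as an internal control on every assay plate.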

Experiment [3] has as its target Platelet-derived growth factor receptor (Homo sapiens) (UniProt P09619+P16234). Description: Inhibition of PDGFR (unknown origin) at 30 uM by microfluidic mobility shift assay relative to control. It is filed as protein-complex assay. The essentials:
as §1

The test system of experiment [4] is Tyrosine-protein kinase ABL1 (Homo sapiens), P00519 [H396P]. Description: Inhibition of ABL H396P mutant (unknown origin) at 30 uM by microfluidic mobility shift assay relative to control. It is filed as protein assay. The essentials: as §1
For experiment [5], the target named is Mitogen-activated protein kinase 11 (Homo sapiens) (UniProt Q15759). The experiment in a line: Inhibition of p38beta-2 (unknown origin) at 30 uM by microfluidic mobility shift assay relative to control. The essentials: (§2)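 Single-point screen against a 24-kinase panel in a commercial microfluidic assay format. Compounds were tested at 30 µM, with ATP at approximately the Km,[ATP] of each enzyme. H-89 was included on each assay plate as an internal control.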
Chain of Mitogen-activated protein kinase 11 (Homo sapiens) (Q15759 whole entry): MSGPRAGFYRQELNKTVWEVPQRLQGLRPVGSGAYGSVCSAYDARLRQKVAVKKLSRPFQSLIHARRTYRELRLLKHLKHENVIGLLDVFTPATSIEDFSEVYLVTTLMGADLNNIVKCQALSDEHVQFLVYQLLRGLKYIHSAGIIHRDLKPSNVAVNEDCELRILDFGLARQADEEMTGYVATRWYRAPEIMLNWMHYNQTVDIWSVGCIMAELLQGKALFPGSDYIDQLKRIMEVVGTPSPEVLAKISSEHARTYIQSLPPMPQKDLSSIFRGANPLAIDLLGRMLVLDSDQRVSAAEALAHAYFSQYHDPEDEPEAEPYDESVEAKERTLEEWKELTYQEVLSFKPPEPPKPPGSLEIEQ

Experiment [6] deals with Serine/threonine-protein kinase MARK1 (Homo sapiens) (UniProt Q9P0L2). Description: Inhibition of MARK1 (unknown origin) at 30 uM by microfluidic mobility shift assay relative to control. Summed up: as §1
Chain of Serine/threonine-protein kinase MARK1 (Homo sapiens) (Q9P0L2 whole entry, looked up): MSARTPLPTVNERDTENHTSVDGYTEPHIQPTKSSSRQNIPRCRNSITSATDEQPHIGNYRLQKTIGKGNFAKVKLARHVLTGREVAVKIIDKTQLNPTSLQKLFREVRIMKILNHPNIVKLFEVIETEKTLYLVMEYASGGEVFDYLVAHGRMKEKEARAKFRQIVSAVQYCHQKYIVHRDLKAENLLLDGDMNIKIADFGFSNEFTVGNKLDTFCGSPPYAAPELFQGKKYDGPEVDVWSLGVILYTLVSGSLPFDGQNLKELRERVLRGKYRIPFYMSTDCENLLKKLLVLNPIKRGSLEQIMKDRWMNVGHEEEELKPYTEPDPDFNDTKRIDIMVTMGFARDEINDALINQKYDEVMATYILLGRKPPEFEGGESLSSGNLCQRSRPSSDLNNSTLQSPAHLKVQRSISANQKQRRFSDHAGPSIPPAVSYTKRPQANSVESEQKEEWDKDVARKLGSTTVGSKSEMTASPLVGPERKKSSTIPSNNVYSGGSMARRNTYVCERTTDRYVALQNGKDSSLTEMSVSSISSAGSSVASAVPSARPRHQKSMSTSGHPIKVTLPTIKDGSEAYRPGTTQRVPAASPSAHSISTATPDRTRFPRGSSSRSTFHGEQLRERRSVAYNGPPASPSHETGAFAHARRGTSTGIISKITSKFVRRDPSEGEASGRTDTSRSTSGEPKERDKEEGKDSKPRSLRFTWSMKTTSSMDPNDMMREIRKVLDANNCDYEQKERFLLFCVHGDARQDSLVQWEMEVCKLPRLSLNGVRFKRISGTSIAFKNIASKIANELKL
In experiment [7] the target is T2, Serine/threonine-protein kinase BRSK2 (Homo sapiens) (UniProt Q8IWQ3).
T2 sequence (whole entry): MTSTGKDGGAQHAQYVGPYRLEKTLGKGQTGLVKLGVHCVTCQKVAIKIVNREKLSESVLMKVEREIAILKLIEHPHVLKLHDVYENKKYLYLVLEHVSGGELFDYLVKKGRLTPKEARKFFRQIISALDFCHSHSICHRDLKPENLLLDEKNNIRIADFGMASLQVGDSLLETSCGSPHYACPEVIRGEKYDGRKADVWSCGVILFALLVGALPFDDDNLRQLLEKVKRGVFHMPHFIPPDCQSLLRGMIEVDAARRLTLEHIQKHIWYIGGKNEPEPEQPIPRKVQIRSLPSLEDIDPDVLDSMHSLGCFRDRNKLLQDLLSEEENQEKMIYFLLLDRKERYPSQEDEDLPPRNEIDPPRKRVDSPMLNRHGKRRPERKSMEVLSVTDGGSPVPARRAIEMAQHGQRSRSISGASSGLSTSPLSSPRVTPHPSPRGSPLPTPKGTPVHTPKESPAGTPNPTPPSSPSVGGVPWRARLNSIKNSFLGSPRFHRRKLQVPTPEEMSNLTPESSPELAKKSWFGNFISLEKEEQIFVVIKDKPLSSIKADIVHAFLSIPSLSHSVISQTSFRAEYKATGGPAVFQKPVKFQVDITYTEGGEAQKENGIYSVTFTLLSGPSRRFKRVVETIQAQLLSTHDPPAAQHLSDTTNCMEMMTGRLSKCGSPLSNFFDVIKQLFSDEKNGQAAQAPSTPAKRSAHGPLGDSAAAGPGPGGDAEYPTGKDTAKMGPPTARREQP
Description: Inhibition of BRSK2 (unknown origin) at 30 uM by microfluidic mobility shift assay relative to control. The essentials: as §1

The species entered for experiment [8] is Homo sapiens. Description: Inhibition of PKGbeta (unknown origin) at 30 uM by microfluidic mobility shift assay relative to control. The essentials: as §2
Experiment [9] deals with T3, Serine/threonine-protein kinase Nek2 (Homo sapiens) (UniProt P51955).
T3 sequence (whole entry): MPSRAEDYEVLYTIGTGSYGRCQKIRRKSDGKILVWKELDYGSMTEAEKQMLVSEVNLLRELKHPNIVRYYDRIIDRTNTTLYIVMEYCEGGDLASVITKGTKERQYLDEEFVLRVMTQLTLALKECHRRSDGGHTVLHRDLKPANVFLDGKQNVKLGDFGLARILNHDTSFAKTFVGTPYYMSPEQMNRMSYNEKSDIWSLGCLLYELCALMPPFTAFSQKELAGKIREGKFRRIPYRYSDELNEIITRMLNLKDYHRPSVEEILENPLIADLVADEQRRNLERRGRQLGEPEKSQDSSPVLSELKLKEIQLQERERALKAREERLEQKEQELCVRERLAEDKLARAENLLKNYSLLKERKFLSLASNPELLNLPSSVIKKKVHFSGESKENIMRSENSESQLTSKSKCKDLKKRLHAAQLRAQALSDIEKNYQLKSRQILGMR
Description: Inhibition of NEK2 (unknown origin) at 30 uM by microfluidic mobility shift assay relative to control. The essentials: as §1

Experiment [10] has as its target T4, Serine/threonine-protein kinase 3 (Homo sapiens) (UniProt Q13188).
T4 sequence (whole entry): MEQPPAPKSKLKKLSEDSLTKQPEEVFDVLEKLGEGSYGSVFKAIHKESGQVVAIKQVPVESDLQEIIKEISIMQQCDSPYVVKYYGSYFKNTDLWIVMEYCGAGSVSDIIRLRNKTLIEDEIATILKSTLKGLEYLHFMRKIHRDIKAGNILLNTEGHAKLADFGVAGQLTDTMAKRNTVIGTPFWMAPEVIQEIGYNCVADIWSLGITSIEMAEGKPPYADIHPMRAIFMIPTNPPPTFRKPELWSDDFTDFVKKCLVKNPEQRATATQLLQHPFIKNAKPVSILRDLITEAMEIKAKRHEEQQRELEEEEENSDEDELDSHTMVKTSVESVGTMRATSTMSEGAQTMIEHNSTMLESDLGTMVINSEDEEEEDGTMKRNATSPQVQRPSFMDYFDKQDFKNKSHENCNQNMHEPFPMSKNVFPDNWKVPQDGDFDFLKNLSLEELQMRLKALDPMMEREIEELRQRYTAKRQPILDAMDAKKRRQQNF
Description: Inhibition of MST2 (unknown origin) at 30 uM by microfluidic mobility shift assay relative to control. The essentials: as §1

Experiment [11] concerns the target Calcium/calmodulin-dependent protein kinase type II subunit gamma (Homo sapiens) (UniProt Q13555). The experiment in a line: Inhibition of CAMK2gamma (unknown origin) at 30 uM by microfluidic mobility shift assay relative to control.

pIC50: −log10 of the molar value.

Broadly, the pIC50 is the IC50 on a negative log10 scale, so that one unit is a factor of ten. One may read the inhibition as the drop in the measured response relative to a control, in per cent.

Chain of Receptor-type tyrosine-protein kinase FLT3 (Homo sapiens) (P36888 whole entry): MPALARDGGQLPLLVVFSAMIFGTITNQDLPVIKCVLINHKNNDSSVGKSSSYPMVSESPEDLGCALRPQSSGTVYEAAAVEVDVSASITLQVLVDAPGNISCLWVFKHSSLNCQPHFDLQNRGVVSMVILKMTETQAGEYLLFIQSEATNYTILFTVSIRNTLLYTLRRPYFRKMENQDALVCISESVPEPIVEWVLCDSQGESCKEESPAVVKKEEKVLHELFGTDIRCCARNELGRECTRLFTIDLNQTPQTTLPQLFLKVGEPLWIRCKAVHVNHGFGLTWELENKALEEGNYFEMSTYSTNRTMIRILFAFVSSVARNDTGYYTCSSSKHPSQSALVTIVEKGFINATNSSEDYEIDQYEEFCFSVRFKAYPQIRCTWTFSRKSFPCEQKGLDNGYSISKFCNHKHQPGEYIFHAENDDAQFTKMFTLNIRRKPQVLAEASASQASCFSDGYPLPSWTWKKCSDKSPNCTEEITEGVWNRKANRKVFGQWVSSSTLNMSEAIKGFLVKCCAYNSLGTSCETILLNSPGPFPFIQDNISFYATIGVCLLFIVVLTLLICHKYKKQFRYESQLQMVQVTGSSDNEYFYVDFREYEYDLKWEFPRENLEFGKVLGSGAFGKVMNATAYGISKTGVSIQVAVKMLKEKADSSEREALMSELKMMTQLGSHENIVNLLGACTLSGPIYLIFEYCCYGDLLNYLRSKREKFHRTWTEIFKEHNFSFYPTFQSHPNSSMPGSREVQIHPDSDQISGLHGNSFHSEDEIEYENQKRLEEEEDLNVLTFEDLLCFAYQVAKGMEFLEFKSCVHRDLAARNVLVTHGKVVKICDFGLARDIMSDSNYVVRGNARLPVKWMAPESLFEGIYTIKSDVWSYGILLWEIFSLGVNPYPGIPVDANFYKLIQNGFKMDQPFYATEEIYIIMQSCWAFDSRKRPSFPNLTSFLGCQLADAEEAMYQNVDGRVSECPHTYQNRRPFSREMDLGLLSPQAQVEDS
Chain of Calcium/calmodulin-dependent protein kinase type II subunit gamma (Homo sapiens) (Q13555 whole entry, looked up): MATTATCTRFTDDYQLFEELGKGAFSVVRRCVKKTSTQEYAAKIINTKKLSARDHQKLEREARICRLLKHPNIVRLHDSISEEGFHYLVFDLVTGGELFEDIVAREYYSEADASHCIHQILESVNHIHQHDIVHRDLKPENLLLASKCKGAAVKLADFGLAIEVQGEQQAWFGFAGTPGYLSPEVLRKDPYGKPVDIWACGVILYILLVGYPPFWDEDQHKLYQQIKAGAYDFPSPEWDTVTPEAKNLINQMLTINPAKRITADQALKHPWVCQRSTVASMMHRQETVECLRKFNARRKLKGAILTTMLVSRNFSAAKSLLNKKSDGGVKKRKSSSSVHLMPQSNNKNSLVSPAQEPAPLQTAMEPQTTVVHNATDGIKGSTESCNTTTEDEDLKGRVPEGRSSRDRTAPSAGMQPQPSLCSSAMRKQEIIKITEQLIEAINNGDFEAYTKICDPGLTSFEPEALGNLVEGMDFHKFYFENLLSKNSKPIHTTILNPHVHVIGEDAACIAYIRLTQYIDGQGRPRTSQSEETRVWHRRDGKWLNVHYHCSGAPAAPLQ

For the compound `c1nc(N2CCC3(CCCNC3)CC2)c2nc[nH]c2n1`, the pIC50 in experiment [1] is 5.01.

On to `c1ccc(CC2CCC3(CCN(c4ncnc5[nH]cnc45)CC3)NC2)cc1` (racemic), for which the inhibition turned out to be 28% in experiment [2]; 28% in experiment [3]; 28% in [4]; 3% in experiment [5]; 0% in experiment [6]; 1% in experiment [7]. Moreover, the inhibition in experiment [8] was 86%; in experiment [9], 7%; in [10] it was 18%; in experiment [11] it was 17%.

Turning to `O=C(O)C1CCC2(CCN(c3ncnc4[nH]cnc34)CC2)NC1` (racemic), the pIC50 in experiment [1] was 5.21.

Consider `c1ccc(CC2CCNC3(CCN(c4ncnc5[nH]cnc45)CC3)C2)cc1` (racemic), for which the inhibition came out at 10% in experiment [2]; 20% in experiment [3]; 15% in experiment [4]; 8% in experiment [5]; 99% in experiment [6]; 0% in experiment [7]. Moreover, the inhibition in experiment [8] is 98%; in experiment [9], 11%; in experiment [10], 10%; in experiment [11], 17%.

With `c1nc(N2CCC3(CCCCN3)CC2)c2nc[nH]c2n1`, the negative logarithm of the IC50 (pIC50) in [1] was 5.11.

As to `c1ccc(C2CCNC3(CCN(c4ncnc5[nH]cnc45)CC3)C2)cc1` (racemic), the inhibition in experiment [2] worked out at 25%; in experiment [3] it was 29%; in [4], 42%; in experiment [5], 4%; in experiment [6], 89%; in experiment [7], 16%. The inhibition is 99% in experiment [8], 14% in [9], 17% in experiment [10] and 18% in experiment [11].
